Among the data in the RNAGym collection of RNA variant scans (doi:10.1126/science.aae0568) are yeast fitness values, retold here.

The labels stand for the following.
B1: tRNA (parent)
chain: GUUCCGUUGGCGUAAUGGUAACGCGUCUCCCUCCUAAGGAGAAGACUGCGGGUUCGAGUCCCGUACGGAACG

Fewer inactive variants are shown than the library holds. A value given as a limit tells only on which side of the number the result lay.

The series covers variants of B1. The experiment in a line: yeast fitness relative to wild type (ratio to wild type); higher = fitter; tRNA-Arg(CCU), competitive growth, 37 C, YPD. The method in brief:
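A pool of Saccharomyces cerevisiae strains, each with a tRNA-Arg(CCU) gene variant at the native genomic locus, was competed in YPD at 37°C for 24 hours across six parallel replicates. The variants had been chemically synthesised at a 3% per-site mutation rate over 69 sites, and gene amplicons before and after competition were read by 100-nucleotide paired-end sequencing. Darwinian fitness relative to wild type rested on changes in genotype frequencies. Genotypes required ≥ 100 starting reads, and estimates < 0.5 were set to 0.5.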
With G23C U26C C27U A42U, the yeast fitness is 0.566.
Consider C24A C27U U54C U59C, for which the yeast fitness amounted to 0.551.
Regarding C24A G63A, the yeast fitness was found to be 0.658.
G23C G38C C49G: the yeast fitness was found to be 0.534.
For the variant G23C U28A G39A G48A C61G C66G, the yeast fitness is no more than 0.5.
Take G23C C31G A40U G51A: the yeast fitness stood at 0.656.
As to G23U C24G C27U C62G C66G, the yeast fitness was no more than 0.5.
As to C24A A42U G44A, the yeast fitness turned out to be 0.581.
For the variant G23C U47G C62G G68A, the yeast fitness was no more than 0.5.
Under C24A A69C stands 0.724.
To C24A A69U belongs 0.752; to G23C U47C C60G, no more than 0.5.
Consider C24A C46A A70C, for which the yeast fitness turned out to be 0.851.
For C24G A36G G50U U53A, the yeast fitness is no more than 0.5.
Under G23U U28G stands 0.552; under G23C C31A C49A, 0.758.
As for C24A U32C, the yeast fitness is 0.612.
C24G A36G A70G: the yeast fitness was no more than 0.5.
Consider C24A C31U A42C U47C, for which the yeast fitness is no more than 0.5.
As to G23C C31G G44C U47A C66U A69C, the yeast fitness is no more than 0.5.
C24A C33G A40C C55U G67A: the yeast fitness was no more than 0.5.
On to C24A U32G A36U A57C, for which the yeast fitness is no more than 0.5.
In the case of G23C C31G G44C U47A A69C, the yeast fitness was no more than 0.5.
Turning to C24A C27A U28A A70U, the yeast fitness is no more than 0.5.
C24A C29G A69G: the yeast fitness was no more than 0.5.
Under C24A C31A A43U C55U stands 0.674; under G23C U28A A36C, no more than 0.5; under C24A A43G G52A G58A, no more than 0.5.
On to C24A C33G C34U G58C, for which the yeast fitness was 0.551.
On to C24A C31U A42C A65C, for which the yeast fitness was no more than 0.5.
For G23C C33A A36U, the yeast fitness worked out at 0.529.
To G23C C62U belongs 0.743.
Turning to G23C C62A, the yeast fitness worked out at 0.541.
Take C24A C33A G51C C62U: the yeast fitness was no more than 0.5.
Take G23C C30U C34U G67C: the yeast fitness is no more than 0.5.
With C24A C34U G41A, the yeast fitness was no more than 0.5.
Under G23C U35G A42U stands no more than 0.5; under G23C C31G A40U G51A A57C, no more than 0.5.
On to G23C C30G G67A, for which the yeast fitness is no more than 0.5.
Regarding C24A C31U G56C, the yeast fitness was no more than 0.5.
Consider C24A C29G G51C U54A, for which the yeast fitness was no more than 0.5.
To G23C C34U A36U belongs no more than 0.5.
Take C24A U28C G56A: the yeast fitness is no more than 0.5.
Regarding C24A C49U C62U, the yeast fitness was found to be 0.654.
Regarding C24A A37C G38A G58C G63C, the yeast fitness was no more than 0.5.
Turning to G23C U32C A45U, the yeast fitness amounted to 0.605.
As to G23U C24G C27U A69C, the yeast fitness is no more than 0.5.
For the variant G23C G44C C49U, the yeast fitness was no more than 0.5.
To C24A C29U A36U C55U belongs no more than 0.5.
Take C24A U47A: the yeast fitness stood at 0.619.
Under G23C C46A G56A C62U stands 0.758; under G23C C61G G68C, 0.5; under C24A C29U G50A A65G C66U, no more than 0.5.
C24A G39C A42G: the yeast fitness was no more than 0.5.
Under G23U A45G stands 0.579.
Regarding C24A C31G C34U G68A, the yeast fitness was no more than 0.5.
Consider C24A C30G, for which the yeast fitness is no more than 0.5.
For the variant C24A C29G C30G C49U, the yeast fitness was no more than 0.5.
For the variant C24A A43U G52A, the yeast fitness is no more than 0.5.
To G23C U26C C27U C46U A69C belongs no more than 0.5.
To G23C C31U C55A belongs no more than 0.5; to G23C C30G A70G, no more than 0.5; to G23C C61U, 0.703.
With G23C C61A, the yeast fitness is no more than 0.5.
With G23C C61G, the yeast fitness was 0.587.
For C24A C29G C33G, the yeast fitness was determined as 0.619.
Turning to C24A U35G A65C, the yeast fitness is no more than 0.5.
With C24A G39A C60A, the yeast fitness is no more than 0.5.
For the variant C24A A40G C49A A65C, the yeast fitness is no more than 0.5.
For C24A C29G U35G A36C, the yeast fitness is no more than 0.5.
Consider G23U A40G G63A, for which the yeast fitness was no more than 0.5.
Under C24A G41A stands 0.738; under C24A U59G C62U A70G, 0.54; under C24G A36C A70C, 0.567.
As to C24A U32C C61G, the yeast fitness was no more than 0.5.
Take C24A C31U A42C U64A: the yeast fitness is no more than 0.5.
For G23U A40G, the yeast fitness was 0.682.
To C24A C30U G38C G58C belongs no more than 0.5; to C24A A36G A37G A69U, no more than 0.5.
As to C24A A36G A37G A69C, the yeast fitness is no more than 0.5.
Regarding C24A C62G A70U, the yeast fitness came to 0.562.
In the case of G23C C30G C49U A65C, the yeast fitness was no more than 0.5.
Under C24A G41C G48A stands 0.625.
As for C24A G52C A57C, the yeast fitness stood at 0.561.
For C24G A36G A40C C55G G63C, the yeast fitness is no more than 0.5.
On to C24A U32C C55A C60U, for which the yeast fitness amounted to 0.698.
On to G23C U53A C55U, for which the yeast fitness is 0.563.
For the variant C24A C31U G38A G58C, the yeast fitness is no more than 0.5.
On to G23C C33U A43U A45C, for which the yeast fitness was no more than 0.5.
As for C24A C46A G63A, the yeast fitness came to 0.793.
For the variant C24A C30U U64G, the yeast fitness was no more than 0.5.
Take C24A C29U G50A: the yeast fitness was no more than 0.5.
For C24A C46A, the yeast fitness was found to be 1.01.
C24A C46U: the yeast fitness turned out to be 1.1.
For the variant C24A C30U A65G A69U, the yeast fitness was no more than 0.5.
On to G23C C34U A36U C55A, for which the yeast fitness was 0.581.
On to C24A A40G C49A, for which the yeast fitness is no more than 0.5.
Consider C24A C27G C29G G52C, for which the yeast fitness was found to be 0.996.
With C24A A42G G48C, the yeast fitness was no more than 0.5.
As to C24A A42U, the yeast fitness was determined as 0.659.
Consider G23C C31A A36U A70C, for which the yeast fitness came to 0.557.
Regarding C24A A43C A65G, the yeast fitness is no more than 0.5.
For the variant C24A G50A C66U, the yeast fitness stood at 0.5.
To C24A A57C C61G belongs no more than 0.5; to C24A A37C G38A A65G C66U, no more than 0.5; to C24G A36G A45G C61A A70G, no more than 0.5.
In the case of C24A A37G A57G G63A A65G, the yeast fitness is no more than 0.5.
Consider C24A G51C G52C, for which the yeast fitness was no more than 0.5.
Consider G23C C60U, for which the yeast fitness is no more than 0.5.
In the case of G23C C60A, the yeast fitness worked out at 0.72.
Consider G23C C60G, for which the yeast fitness was no more than 0.5.
For the variant G23C U26A G50A A65C, the yeast fitness was determined as 0.533.
In the case of C24A A42G C49U U59G C62A, the yeast fitness amounted to 0.547.
Turning to G23C C31G G38C, the yeast fitness is no more than 0.5.
As for G23C G56A A57G, the yeast fitness was no more than 0.5.
As for C24A C31A A65C, the yeast fitness was no more than 0.5.
With G23C C30U C46U, the yeast fitness is no more than 0.5.
For G23C G25A C30G A65C, the yeast fitness was no more than 0.5.
Under C24A C55G stands 0.545.
As for G23C U32A C49A U54G, the yeast fitness is no more than 0.5.
Turning to C24A A45U, the yeast fitness stood at 0.57.
As for C24A A45G, the yeast fitness was found to be 0.626.
In the case of C24A G51A C66U, the yeast fitness was no more than 0.5.
Take G23C C31U C49U: the yeast fitness amounted to 0.58.
To C24G A36U U54A belongs no more than 0.5.
In the case of G23C U47A A57G G58C, the yeast fitness is no more than 0.5.
Turning to C24A C29A G44A C46G, the yeast fitness came to 0.583.
On to G23C C49U, for which the yeast fitness was 0.71.
With C24A C31U A42C G50A, the yeast fitness was no more than 0.5.
As for C24G A36G A42C C61U C62G, the yeast fitness was no more than 0.5.
As to C24A U59G C66U A70C, the yeast fitness is 0.529.
In the case of C24A A36C G48C G52C, the yeast fitness is no more than 0.5.
In the case of C24A C33U A57U U59G, the yeast fitness is no more than 0.5.
Turning to C24A C31U A36G A37G G48A U53G, the yeast fitness was found to be 0.653.
As for C24A G39C A70C, the yeast fitness came to 0.601.
In the case of C24A G25A U47C G52C, the yeast fitness is no more than 0.5.
Turning to C24A U53C, the yeast fitness stood at 0.598.
To C24A C49U U59G C62U A70G belongs no more than 0.5.
C24A C29U: the yeast fitness is 0.643.
With G23C C33G A42U G56U C62U, the yeast fitness is no more than 0.5.
Under G23C U32A stands 0.565; under G23C U32C, 0.72; under G23C C33G C46A, 0.53.
For C24A C49G A69C, the yeast fitness is no more than 0.5.
As to C24A A36U G41C, the yeast fitness was no more than 0.5.
As to G23C C62G C66A, the yeast fitness is no more than 0.5.
As for C24A C31G G51C C55U G58C A70U, the yeast fitness is no more than 0.5.
For the variant C24A C29U C61U C66G, the yeast fitness was determined as 0.544.
Under C24G A36G A65U stands 0.554.
G23U A43G: the yeast fitness amounted to 0.758.
Consider G23U A43C, for which the yeast fitness is 0.605.
C24A A36U A43C C55A G56A: the yeast fitness was no more than 0.5.
As to G23U A37U, the yeast fitness was no more than 0.5.
To C24A C27G C29G belongs 0.639; to C24G A36U A40U C46G G48C, 0.557.
Under C24A C27U C29G G44C G68C stands no more than 0.5; under G23C C55G G67A, 0.526.
To G23C C49G A70C belongs no more than 0.5; to C24A C31U A42C, 0.529; to C24A A45G U54C C62U, no more than 0.5.
Turning to G23U A57G, the yeast fitness came to 0.665.
For C24G A36U A37C C66U G67A, the yeast fitness was no more than 0.5.
As to C24A C31G G51C C55U G58C, the yeast fitness is no more than 0.5.
C24A G38A U47A C55G C61U: the yeast fitness is no more than 0.5.
On to G23C G51A, for which the yeast fitness came out at 0.671.
Take C24A C29G A45G C62A A69C: the yeast fitness turned out to be 0.52.
C24A A40G C61U: the yeast fitness is no more than 0.5.
